According to ChEMBL document CHEMBL4219224, “Structure based drug design and in vitro metabolism study: Discovery of N-(4-methylthiophenyl)-N,2-dimethyl-cyclopenta[d]pyrimidine as a potent microtubule targeting agent” (Bioorg Med Chem, 2018):

Columns and labels:
BT-549 = assay: Growth inhibition of human BT549 cells incubated for 48 hrs by sulforhodamine B assay; type: functional; details: BT-549, 48 h
HOP-92 = assay: Growth inhibition of human HOP92 cells incubated for 48 hrs by sulforhodamine B assay; type: functional; details: HOP-92, 48 h
HeLa [1] = assay: Antiproliferative activity against human HeLa cells expressing wild type beta3 tubulin by SRB assay; type: functional, cell-based
EKVX = assay: Growth inhibition of human EKVX cells incubated for 48 hrs by sulforhodamine B assay; type: functional
U-251 = assay: Growth inhibition of human U251 cells incubated for 48 hrs by sulforhodamine B assay; type: functional; details: U-251, 48 h
COLO 205 = assay: Growth inhibition of human COLO205 cells incubated for 48 hrs by sulforhodamine B assay; type: functional; details: COLO 205, 48 h
NCI-H23 = assay: Growth inhibition of human NCI-H23 cells incubated for 48 hrs by sulforhodamine B assay; type: functional; details: NCI-H23, 48 h
[2] = Induction of microtubule depolymerization in rat A10 cells by indirect immunofluorescence method; type: cell-based
Summary of the method: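 A-10 cells, which arrest in interphase, used to score loss of interphase microtubules. EC50 values calculated per an earlier method, minimum of three independent experiments.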

MDA-MB-435 (human) = assay: Antiproliferative activity against human MDA-MB-435 cells by SRB assay
[3] = Retention time of the compound in human liver microsomes at 20 uM by LC-MS/MS analysis; type: ADME, microsome
Summary of the method: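 Human liver microsomes (both genders; 1.0 mg/mL) in 100 mM PBS pH 7.4 with 3 mM MgCl2 and 10 mM NADPH, preincubated at 37 °C. Reaction started with compound at 20 μM final (from DMSO stock); propranolol 5 μM as control. Aliquots at 0 and 60 min quenched in ice-cold ACN. Analysed by LC/MS/MS on a C18 column, 5–75% B gradient over 30 min, ESI.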

SF-268 = assay: Growth inhibition of human SF268 cells incubated for 48 hrs by sulforhodamine B assay; type: functional; details: SF-268, 48 h
Bos taurus = organism: Bos taurus; assay: Inhibition of [3H]colchicine binding to bovine brain tubulin at 1 uM measured after 10 mins by scintillation counting method relative to control
Summary of the method: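 Reactions of 0.1 mL held 1.0 μM bovine brain tubulin, 5.0 μM [3H]colchicine, inhibitor at 1.0 or 5.0 μM, colchicine-binding stabilizing components and 5% DMSO, assembled on ice with tubulin added last. Incubated 10 min at 37 °C, stopped with ice water, filtered through DEAE-cellulose filters. Bound radiolabel counted by scintillation.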

MDA-MB-468 = assay: Growth inhibition of human MDA-MB-468 cells incubated for 48 hrs by sulforhodamine B assay; type: functional; details: MDA-MB-468, 48 h
NCI-H322M = assay: Growth inhibition of human NCI-H322M cells incubated for 48 hrs by sulforhodamine B assay; type: functional
OVCAR-3 = assay: Growth inhibition of human OVCAR3 cells incubated for 48 hrs by sulforhodamine B assay; type: functional; details: OVCAR-3, 48 h
PC-3 = assay: Growth inhibition of human PC3 cells incubated for 48 hrs by sulforhodamine B assay; type: functional; details: PC-3, 48 h
CAKI-1 = assay: Growth inhibition of human Caki1 cells incubated for 48 hrs by sulforhodamine B assay; type: functional; details: CAKI-1, 48 h
NCI-H522 = assay: Growth inhibition of human NCI-H522 cells incubated for 48 hrs by sulforhodamine B assay; type: functional; details: NCI-H522, 48 h
OVCAR-5 = assay: Growth inhibition of human OVCAR5 cells incubated for 48 hrs by sulforhodamine B assay; type: functional; details: OVCAR-5, 48 h
DU-145 = assay: Growth inhibition of human DU145 cells incubated for 48 hrs by sulforhodamine B assay; type: functional; details: DU-145, 48 h
A498 = assay: Growth inhibition of human A498 cells incubated for 48 hrs by sulforhodamine B assay; type: functional; details: A498, 48 h
SR = assay: Growth inhibition of human SR cells incubated for 48 hrs by sulforhodamine B assay; type: functional
SNB-19 = assay: Growth inhibition of human SNB19 cells incubated for 48 hrs by sulforhodamine B assay; type: functional; details: SNB-19, 48 h
MCF7 = assay: Growth inhibition of human MCF7 cells incubated for 48 hrs by sulforhodamine B assay; type: functional; details: MCF7, 48 h
SK-OV-3 = assay: Antiproliferative activity against human SKOV3 cells by SRB assay; type: functional, cell-based
A549 = assay: Growth inhibition of human A549/ATCC cells incubated for 48 hrs by sulforhodamine B assay; type: functional; details: A549, 48 h
SF-539 = assay: Growth inhibition of human SF539 cells incubated for 48 hrs by sulforhodamine B assay; type: functional; details: SF-539, 48 h
HeLa [4] = assay: Resistance index, ratio of IC50 for human HeLa cells expressing wild type beta3 tubulin to IC50 for human HeLa cells; type: functional
Summary of the method: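 Antiproliferative IC50 by SRB assay (cellular protein) in each isogenic pair: SK-OV-3 parental versus Pgp-expressing, and parental HeLa versus wild-type βIII-tubulin-expressing HeLa. Rr is the IC50 ratio of the modified line to the parental line. At least three independent experiments, each in triplicate, mean ± SD.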

## CSc1ccc(N(C)c2nc(C)nc3c2CCC3)cc1
BT-549
  GI50: < 10 nM
HOP-92
  GI50: < 10 nM
HeLa [1]
  IC50: 5.3 nM
EKVX
  GI50: < 10 nM
U-251
  GI50: < 10 nM
COLO 205
  GI50: < 10 nM
NCI-H23
  GI50: < 10 nM
[2]
  EC50: 13 nM
MDA-MB-435 (human)
  IC50: 4.6 nM
[3]
  Retention_time: 17.4 min
SF-268
  GI50: < 10 nM
Bos taurus
  inhibition: 74%
MDA-MB-468
  GI50: < 10 nM
NCI-H322M
  GI50: > 10000 nM
OVCAR-3
  GI50: < 10 nM
PC-3
  GI50: < 10 nM
CAKI-1
  GI50: < 10 nM
NCI-H522
  GI50: < 10 nM
OVCAR-5
  GI50: > 10000 nM
DU-145
  GI50: < 10 nM
A498
  GI50: < 10 nM
SR
  GI50: < 10 nM
SNB-19
  GI50: < 10 nM
MCF7
  GI50: < 10 nM
SK-OV-3
  IC50: 7.2 nM
A549
  GI50: < 10 nM
SF-539
  GI50: < 10 nM
HeLa [4]
  Ratio IC50: 0.8
